Experimental data taken from PubChem BioAssay AID504666 (Broad Institute, 2011).
Where “and” joins values, the source holds several entries; their conditions need not be identical. Equal entries are not always repeated. Inconclusive results are not listed. Calls of active or inactive are those of the source.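 How the source made its calls: active means compounds lowering the viability signal in every test, with half-maximal concentration at most ten times the top dose; inconclusive means mixed test calls, a flat partial drop, or a poor fit; inactive means all tests inactive.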

System: not listed separately
Assay: cytotoxicity toward control HMLE_sh_eGFP cells, dose response, counter-screen for breast cancer stem cell project, cell-based, CellTiter-Glo luminescence, 72 h, dry powder, set 6 (AID 504666)
Conditions: HMLE_sh_eGFP viability, CellTiter-Glo luminescence, 72 h; at 19.5 µM (top of the series)
Procedure, shortened: (§1)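 Material – HMLE_sh_eGFP cell line · Amount – 2000 cells/well · Buffer or medium – serum-free culture medium for cell plating and exposure · Compound dosing – 100 nL pinned compound · Incubation – ~70-74 h compound exposure, 37 °C · Measured by – CellTiter-Glo luminescence, reagent used at 1:3 dilution in PBS · Control set – DMSO neutral, puromycin positive controls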
For Cc1csc(NC(=O)c2ccc(COC(C)C)o2)n1, the activity change, negative = toxicity was 7.01% (inactive). With O=C(Nc1nncs1)c1ccc(COc2ccccc2)o1 the activity change, negative = toxicity was 8.89% (inactive). With Cc1csc(NC(=O)c2ccc(CS(=O)(=O)c3ccccc3)o2)n1 the activity change, negative = toxicity was 1.03% (inactive). With Cc1coc(NC(=O)c2ccc(COc3ccccc3)o2)n1 the activity change, negative = toxicity was -6.36% (inactive). In the case of CCN(CC)C(=O)c1ccc(COc2ccccc2)o1, the activity change, negative = toxicity is reported as -2.12% (inactive). For CC(C)NC(=O)c1ccc(COc2ccccc2)o1, the activity change, negative = toxicity was 0.674% (inactive). In the case of Cc1csc(NC(=O)c2ccc(COc3cccc(S(C)(=O)=O)c3)o2)n1, the activity change, negative = toxicity is reported as -5.74% (inactive). In the case of COc1ccc(/C=C/C(=O)NC2=NCCS2)c(OC)c1, the activity change, negative = toxicity is reported as -4.82% (inactive). In the case of Cc1coc(NC(=O)/C=C/c2ccc(C(C)C)cc2)n1, the activity change, negative = toxicity is reported as -9.8% (inactive). In the case of CC(C)c1ccc(/C=C/C(=O)N(C)C2=NCCS2)cc1, the activity change, negative = toxicity is reported as -2.24% (inactive). In the case of C/C(=C\C(=O)NC1=NCCS1)c1ccc(C)cc1, the activity change, negative = toxicity is reported as -6.97% (inactive). For Cc1csc(NC(=O)c2ccc(COC(C)(C)C)o2)n1, the activity change, negative = toxicity was -6.71% (inactive). In the case of Cc1cc(C)c(OCC(=O)N/N=C/c2ccc[nH]2)c(C)c1, the activity change, negative = toxicity is reported as -14% (inactive).

Same assay, conditions: HMLE_sh_eGFP viability, CellTiter-Glo luminescence, 72 h; at 30 µM (top of the series)
For COc1ccc(OC)c2sc(NC(=O)c3ccc(COc4ccccc4)o3)nc12, the activity change, negative = toxicity was -8.62% (inactive). With Cc1ccc2cc(C(=O)NC3=NCCS3)n(C)c2c1 the activity change, negative = toxicity was -2.52% (inactive). In the case of Cc1csc(NC(=O)c2cocc2COc2ccccc2)n1, the activity change, negative = toxicity is reported as 8.46% (inactive).

System: HMLE_sh_eGFP viability, CellTiter-Glo luminescence, 72 h
Assay: as above
Conditions: not given
Procedure, shortened: as §1
For CC(C)c1ccc(C2CC2C(=O)NC2=NCCS2)cc1 (stereo not drawn), the AC50 was 23.9 µM. With Cc1csc(NC(=O)c2coc(COc3ccccc3)c2)n1 the AC50 was 2.78 µM. With CC(C)Cc1ccc(/C=C/C(=O)NC2=NCCS2)cc1 the AC50 was 1.07 µM. In the case of Cc1csc(NC(=O)c2ccc(COC3CCCCC3)o2)n1, the AC50 is reported as 18.5 µM. For CC(C)c1ccc(/C=C/C(=O)Nc2nc(C(F)(F)F)cs2)cc1, the AC50 was 8.98 µM. With Cc1csc(NC(=O)c2ccc(COc3cccc(F)c3)o2)n1 the AC50 was 18.6 µM. With O=C(Nc1nc2c(Cl)cccc2s1)c1ccc(COc2ccccc2)o1 the AC50 was 31.3 µM. For CC(C)c1ccc(/C=C/C(=O)Nc2cncs2)cc1, the AC50 was 9.59 µM. Work on Cc1csc(NC(=O)c2ccc(COc3cccc(Cl)c3)o2)n1 yielded an AC50 of 9.15 µM. Cc1cc(Br)ccc1OCC(=O)N/N=C/c1ccc[nH]1 gave an AC50 of 17.7 µM. Cc1csc(NC(=O)c2ccc(CNc3ccccc3)o2)n1 gave an AC50 of 2.62 µM. COc1ccc2nc(NC(=O)c3ccc(COc4ccccc4)o3)sc2c1 showed an AC50 of 2.54 µM. For Cc1csc(NC(=O)c2ccoc2COc2ccccc2)n1, the AC50 was 20.5 µM. Molecule O=C(Nc1nc(C(F)(F)F)cs1)c1ccc(COc2ccccc2)o1 has an AC50 of 19.3 µM. Molecule Cc1csc(NC(=O)c2ccc(COCc3ccccc3)o2)n1 has an AC50 of 10.5 µM. COc1cccc(OCc2ccc(C(=O)Nc3nc(C)cs3)o2)c1 showed an AC50 of 1.65 µM. Molecule Cc1csc(NC(=O)c2ccc(COc3ccccc3)o2)n1 has an AC50 of 21.1 µM. Work on Cc1csc(NC(=O)c2ccc(COc3cccc(OC(F)(F)F)c3)o2)n1 yielded an AC50 of 0.667 µM. With Cc1csc(NC(=O)c2ccc(COc3cccc(Oc4ccccc4)c3)o2)n1 the AC50 was 0.738 µM. In the case of Cc1csc(NCc2ccc(COc3ccccc3)o2)n1, the AC50 is reported as 20.7 µM. Cc1csc(NC(=O)c2ccc(COc3cc(Cl)ccc3Cl)o2)n1 showed an AC50 of 0.063 µM. In the case of Cc1cccc(OCc2ccc(C(=O)Nc3nc(C)cs3)o2)c1, the AC50 is reported as 0.254 µM and 1.98 µM. For COc1ccc(OCc2ccc(C(=O)Nc3nc(C)cs3)o2)c(F)c1, the AC50 was 14.2 µM. With Cc1ccc(OCc2ccc(C(=O)Nc3nc(C)cs3)o2)cc1 the AC50 was 6.79 µM. For N#Cc1csc(NC(=O)c2ccc(COc3ccccc3)o2)n1, the AC50 was 23.1 µM. For COc1ccc(Cl)c(OCc2ccc(C(=O)Nc3nc(C)cs3)o2)c1, the AC50 was 0.166 µM. In the case of Cc1csc(NC(=O)c2ccc(CCc3ccccc3)o2)n1, the AC50 is reported as 5.68 µM. With C/C(=C\C(=O)NC1=NCCS1)c1ccc(CC(C)C)cc1 the AC50 was 27.4 µM. Molecule CCOc1cccc(OCc2ccc(C(=O)Nc3nc(C)cs3)o2)c1 has an AC50 of 4.16 µM. Work on CCc1ccc(/C=C/C(=O)NC2=NCCS2)cc1 yielded an AC50 of 28.3 µM. For CC(C)c1ccc(/C=C/C(=O)NC2=NCCS2)cc1, the AC50 was 21.7 µM. Work on Cc1csc(NC(=O)c2ccc(COc3ccccc3F)o2)n1 yielded an AC50 of 0.089 µM.
